Experimental data: ChEMBL document CHEMBL1240394, “Antibacterial activity of N-pentylpantothenamide is due to inhibition of coenzyme a synthesis” (2010)
The source made the active and inactive calls. The rule behind the calls is not given here.

Assays:
Escherichia coli [1] = experiment: Induction of ethyldethia-ACP accumulation in Escherichia coli JT6 at 200 ug/ml by gel electrophoresis; format: functional, organism-based
Method in brief: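 Exponentially growing E. coli JT6 (UB1005 tolC::Tn10, lacking the outer membrane efflux exit duct) in M9 minimal medium with 0.4% glycerol and 0.1% vitamin-free Casamino Acids. Culture supplemented with 200 μg/ml N5-Pan. ACP species resolved by conformationally sensitive gel electrophoresis.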

Escherichia coli [2] = experiment: Induction of holo-ACP accumulation in Escherichia coli JT6 pJT5 plasmid expressing AcpH at 100 ug/ml after 3 hrs by Western blotting; format: functional, organism-based
Method in brief: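 JT6 cells carrying pJT5 (AcpH under arabinose control), with empty pBAD322 as the vector control, treated with 100 μg/ml N5-Pan. At 3 h, crude cell extracts were run on conformationally sensitive gel electrophoresis. Proteins were electroblotted and probed by Western blot with anti-ACP antibody.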

Escherichia coli [3] = experiment: Inhibition of coenzyme A synthesis in Escherichia coli JT7 carrying panD deletion assessed as decrease in acetyl CoA level at 100 ug/ml after 90 mins by HPLC relative to untreated control; format: functional
Method in brief: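 The culture was split, one half given 100 μg/ml N5-Pan, and both incubated a further 90 min. CoA pools were extracted and analysed by reverse-phase C18 HPLC with internal standards.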

Escherichia coli [4] = experiment: Antibacterial activity against acpH null mutant containing Escherichia coli JT6 transformed with pJT5 expressing AcpH assessed as microbial growth inhibition; format: functional, organism-based
Escherichia coli [5] = experiment: Inhibition of coenzyme A synthesis in acpH null mutant containing Escherichia coli JT6 transformed with pBAD24 plasmid expressing CoaA gene assessed as decrease in acetyl CoA level at 100 ug/ml after 90 mins by HPLC relative to untreated control; format: functional, organism-based
Escherichia coli [6] = experiment: Inhibition of coenzyme A synthesis in acpH null mutant containing Escherichia coli JT6 transformed with pBAD24 plasmid expressing CoaD gene assessed as decrease in acetyl CoA level at 100 ug/ml after 90 mins by HPLC relative to untreated control; format: functional, organism-based
Escherichia coli [7] = experiment: Inhibition of coenzyme A synthesis in acpH null mutant containing Escherichia coli JT6 transformed with pBAD24 plasmid expressing CoaE gene assessed as decrease in acetyl CoA level at 100 ug/ml after 90 mins by HPLC relative to untreated control; format: functional, organism-based
Escherichia coli [8] = experiment: Inhibition of coenzyme A synthesis in acpH null mutant containing Escherichia coli JT6 transformed with pBAD24 plasmid expressing CoaBC gene assessed as decrease in acetyl CoA level at 100 ug/ml after 90 mins by HPLC relative to untreated control; format: functional, organism-based
Escherichia coli [9] = experiment: Antibacterial activity against Escherichia coli JT6 assessed as microbial growth inhibition
Escherichia coli [10] = experiment: Antibacterial activity against Escherichia coli JT13 deficient in acpH gene assessed as microbial growth inhibition

CCCCCNC(=O)CCNC(=O)[C@H](O)C(C)(C)CO
Activity (Escherichia coli [1]): Active
Activity (Escherichia coli [2]): Active
fold change (FC) (Escherichia coli [3]): >10
growth inhibition (GI) (Escherichia coli [4]): inactive
inhibition (Escherichia coli [5]): Active
inhibition (Escherichia coli [6]): Active
inhibition (Escherichia coli [7]): Active
inhibition (Escherichia coli [8]): Active
growth inhibition (GI) (Escherichia coli [9]): Active
growth inhibition (GI) (Escherichia coli [10]): Active
